For two molecules, Kd results are on record in paper PMC10100219 (Chemistry (Weinheim an Der Bergstrasse, Germany), 2022).

Structures are written as SMILES. Changes are numbered by the printed parent chain.

Assay in all cases: UV-Vis titration, Soret spin-state shift
What all share (assay type): binding

Assay [1] deals with T1, CYP199A4 (Rhodopseudomonas palustris, UniProt Q2IU02, T253A).
T1 sequence (Q2IU02 1-410 T253A): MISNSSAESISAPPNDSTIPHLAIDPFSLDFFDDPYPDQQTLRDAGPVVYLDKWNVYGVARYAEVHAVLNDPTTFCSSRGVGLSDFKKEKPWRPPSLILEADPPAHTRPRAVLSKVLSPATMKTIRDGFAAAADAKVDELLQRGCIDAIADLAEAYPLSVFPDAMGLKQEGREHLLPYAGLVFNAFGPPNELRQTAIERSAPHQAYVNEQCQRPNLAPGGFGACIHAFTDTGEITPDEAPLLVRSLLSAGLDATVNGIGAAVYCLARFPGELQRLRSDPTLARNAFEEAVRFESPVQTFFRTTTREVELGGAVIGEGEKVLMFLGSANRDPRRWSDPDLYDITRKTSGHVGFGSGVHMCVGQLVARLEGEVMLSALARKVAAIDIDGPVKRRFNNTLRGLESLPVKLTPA
The gist of the method:
(§1)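 CYP199A4 mutants (D251N, T252A) from Rhodopseudomonas palustris HaA2 were titrated with para-substituted benzoic acid test compounds, with UV-Vis monitoring to obtain Kd. Spectra were recorded from 700 to 250 nm at 600 nm min⁻¹, and repeated at 60 nm min⁻¹ to verify small Soret shifts. P450 concentration came from pyridine hemochromogen extinction coefficients: D251N 123±1, T252A 120±4 mM⁻¹ cm⁻¹.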

For assay [2], the target named is T2, CYP199A4 (Rhodopseudomonas palustris, UniProt Q2IU02).
T2 sequence (Q2IU02 1-410): T1 sequence (Q2IU02 1-410 T253A) with A253T

Assay [3] deals with T3, CYP199A4 (Rhodopseudomonas palustris, UniProt Q2IU02, D252N).
T3 sequence (Q2IU02 1-410 D252N): T1 sequence (Q2IU02 1-410 T253A) with D252N, A253T
The gist of the method:
as §1

`CCSc1ccc(C(=O)O)cc1` [4‐ethylthiobenzoic acid]: the Kd in assay [1] worked out at 250 ± 50 nM; in assay [2], 990 ± 50 nM.

Turning to `CSc1ccc(C(=O)O)cc1` [4‐methylthiobenzoic acid], the results for the Kd in assay [3], in assay [1] and in assay [2] were 830 ± 80 nM, 1400 ± 100 nM and 2300 ± 300 nM, respectively.

The Kd is the constant that tells how readily two partners part at equilibrium.
